The values below come from ChEMBL document CHEMBL1156239, “Synthesis, anticonvulsant and antimicrobial activities of some new 2-acetylnaphthalene derivatives” (Bioorg Med Chem, 2010).

Data set [1] concerns Rattus norvegicus. Put plainly: Anticonvulsant activity in Sprague-Dawley rat assessed as inhibition of maximal electroshock-induced seizures at 30 mg/kg, ip. In kind it is functional, organism-based. Also noted: dose 30 mg/kg.
Data set [2] has as its system Mus musculus. Description: Anticonvulsant activity in CF1 mouse assessed as time to peak effect for inhibition of maximal electroshock-induced seizures at 23 mg/kg, ip after 1 hr. It counts as functional, organism-based. Also noted: dose 23 mg/kg.
The test system of data set [3] is Mus musculus. Description: Anticonvulsant activity in CF1 mouse assessed as time to peak effect for inhibition of maximal electroshock-induced seizures at 35 mg/kg, ip after 2 hrs. In kind it is functional, organism-based. Also noted: dose 35 mg/kg.
The subject of data set [4] is Mus musculus. Description: Neurotoxicity in CF1 mouse assessed as time to peak effect muscle spasms at 150 mg/kg, ip by rotarod test. It counts as toxicity, organism-based, Muscle tissue. Also noted: dose 150 mg/kg, route intraperitoneal. The following applies: in vivo.
The subject of data set [5] is Mus musculus. Description: Neurotoxicity in CF1 mouse assessed as time to peak effect at 150 mg/kg, ip after 1 to 2 hrs by rotarod test. It counts as toxicity, organism-based. Also noted: dose 150 mg/kg, route intraperitoneal. The following applies: in vivo.
Data set [6] has as its system Rattus norvegicus. Put plainly: Neurotoxicity in ip dosed Sprague-Dawley rat after 0.5 hrs by rotarod test. The following applies: in vivo. In kind it is toxicity, organism-based.
Data set [7] relates to Rattus norvegicus. Put plainly: Anticonvulsant activity in rat assessed as inhibition of hippocampal kindle-stimulated seizures at 300 mg/kg, ip. It counts as functional, organism-based. Also noted: dose 300 mg/kg. Conditions: Hippocampus. The method in brief:
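Hippocampal kindled rat model; single animal given 300 mg/kg ip.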

In data set [8] the test system is Escherichia coli. Description: Antibacterial activity against Escherichia coli ATCC 25922 after 24 hrs by broth microdilution method. Conditions: ATCC 25922, 24 h. In kind it is functional. The method in brief: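 Broth microdilution in Mueller Hinton broth; compound stocks in DMSO, diluted into test medium. Plates incubated at 35 °C and read visually after 24 h. MIC taken as lowest concentration preventing visible growth. Ampicillin reference.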

Data set [9] has as its system Pichia kudriavzevii. Put plainly: Antifungal activity against Candida krusei ATCC 6258 after 48 hrs by broth microdilution method. It counts as functional. The following applies: ATCC 6258, 48 h.
The test system of data set [10] is Mus musculus. Description: Anticonvulsant activity in CF1 mouse assessed as inhibition of maximal electroshock-induced seizures at 300 mg/kg, ip after 0.5 hrs. Also noted: dose 300 mg/kg. In kind it is functional, organism-based. The method in brief: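 Male albino CF#1 mice (18–25.5 g), compound suspended in 0.5% methylcellulose, given ip 0.5 h or 4 h before test. Eyes treated with 0.5% tetracaine HCl in saline; corneal-type MES at 60 Hz, 50 mA for 0.2 s; protection scored as animals protected/tested.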

The subject of data set [11] is Mus musculus. Description: Neurotoxicity in CF1 mouse at 30 mg/kg, ip after 4 hrs by rotarod test. In kind it is toxicity, organism-based. Also noted: dose 30 mg/kg, route intraperitoneal. Conditions: in vivo. The method in brief:
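Male albino CF#1 mice (18–25.5 g) dosed ip with compound suspended in 0.5% methylcellulose, 0.5 h or 4 h before testing; neurotoxicity assessed by rotarod, scored as number toxic/number tested.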

The test system of data set [12] is Rattus norvegicus. Put plainly: Anticonvulsant activity in Sprague-Dawley rat assessed as inhibition of maximal electroshock-induced seizures at 30 mg/kg, po after 0.25 hrs. It counts as functional, organism-based. Also noted: dose 30 mg/kg. The method in brief:
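Male albino Sprague-Dawley rats (105–130 g) given a single oral 30 mg/kg dose suspended in 0.5% methylcellulose; MES (60 Hz, 150 mA, 0.2 s, tetracaine-anesthetized eyes) at 0.25, 0.5, 1, 2 and 4 h; 4 rats per time point; scored protected/tested.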

The test system of data set [13] is Rattus norvegicus. Description: Neurotoxicity in Sprague-Dawley rat at 30 mg/kg, po after 4 hrs by rotarod test. It counts as toxicity, organism-based. Also noted: dose 30 mg/kg, route oral. The following applies: in vivo.
Data set [14] has as its system Rattus norvegicus. Put plainly: Neurotoxicity in Sprague-Dawley rat at 30 mg/kg, ip after 0.5 hrs by rotarod test. In kind it is toxicity, organism-based. Also noted: dose 30 mg/kg, route intraperitoneal. Conditions: in vivo.
Data set [15] relates to Rattus norvegicus. Description: Neurotoxicity in Sprague-Dawley rat at 30 mg/kg, ip after 1 hr by rotarod test. It counts as toxicity, organism-based. Also noted: dose 30 mg/kg, route intraperitoneal. Conditions: in vivo.

Converted amounts (≈) assume the structure as drawn. The source made the active and inactive calls. The calls are words filed in the database; no cut-off is given here.

For the compound `CC(C)CC(=O)OC(Cn1ccnc1)c1ccc2ccccc2c1` (stereo not given), the inhibition entry in data set [1] and in data set [10] was “Active” each time. Moreover, the outcome in [2] and in data set [3] was inactive. Besides, the Time in data set [4] worked out at 0.25 h. Further, the Activity entry in data set [5] is “Not Active”; in data set [11], “Non-toxic”; in data set [13], “Non-toxic”; in data set [14] it was “Non-toxic”; in [15], “Non-toxic”. Besides, the ED50 in [6] was 56.36 mg/kg. Further, the inhibition entry in data set [7] and in data set [12] was “inactive” throughout. Further, the MIC in data set [8] was more than 1020 µg/mL; in data set [9] it was 128 µg/mL (≈ 397 µM).
